{"source": "paper PMC10092158", "about": "(The British Journal of Dermatology, 2022)", "format_in_all_cases": "in vivo, human", "key": {"[1]": {"assay": "Phase IIb study: plasma concentrations of brepocitinib", "settings": "topical cream, all dose groups; lower limit of quantification 0·200 ng mL^–1", "how_it_was_run": "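Blood was drawn pre-dose at baseline and at weeks 1, 2, 3, 4 and 6, each at the same interval after application, during 6 weeks of topical cream given QD (0·1–3·0%) or BID (0·3%, 1%). Plasma brepocitinib was quantified against an LLOQ of 0·200 ng mL–1 and summarized as median concentration per dose group.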"}, "[2]": {"tested_on": "participants with mild‐to‐moderate AD", "assay": "Phase IIb study: safety and tolerability", "how_it_was_run": "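Safety data came from randomized participants treated for 6 weeks with vehicle or cream (QD 0·1–3·0%, or BID 0·3%/1%). Measures were treatment-emergent adverse events coded by System Organ Class, discontinuations due to TEAEs, vital signs, laboratory tests (haematology, creatine kinase, liver function) and ECGs. All were summarized descriptively.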"}, "[3]": {"tested_on": "participants with mild‐to‐moderate AD", "how_it_was_run": "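Adults and children with mild-to-moderate AD (IGA 2–3, 2–20% BSA, EASI 3–21) were randomized equally to eight arms for 6 weeks. QD arms were vehicle, 0·1% (1 mg g–1), 0·3%, 1·0% or 3·0% cream; BID arms were vehicle, 0·3% or 1%. Application was to all affected areas except hair-bearing scalp. Read-outs were POEM at weeks 1, 2 and 6 and weekly PP-NRS averages, analysed by ANCOVA or MMRM.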"}}, "note": "“Also recorded” adds a separate entry of the source.", "data": [{"smiles": "Cn1cc(Nc2nccc(N3C[C@H]4CC[C@@H](C3)N4C(=O)[C@@H]3CC3(F)F)n2)cn1", "note": "[brepocitinib]", "values": [{"measurement": "Plasma brepocitinib concentrations", "setting": "[1]", "value": "low and highly variable"}, {"measurement": "Discontinued from study due to TEAE, participants", "setting": "[2]; 0·1% QD (N = 37)", "value": "2 (5·4) n (%)"}, {"measurement": "Nasopharyngitis (TEAE), participants", "setting": "[2]; 0·1% QD (N = 37)", "value": "2 (5·4) n (%)"}, {"measurement": "Severe TEAEs, participants", "setting": "[2]; 0·1% QD (N = 37)", "value": "0 n (%)"}, {"measurement": "TEAEs, all causalities, participants", "setting": "[2]; 0·1% QD (N = 37)", "value": "17 (45·9) n (%)"}, {"measurement": "Treatment‐emergent SAEs, participants", "setting": "[2]; 0·1% QD (N = 37)", "value": "0 n (%)"}, {"measurement": "Worsening of AD (TEAE), participants", "setting": "[2]; 0·1% QD (N = 37)", "value": "3 (8·1) n (%)"}, {"measurement": "Cases of creatine kinase elevation (≥ 2–3× the upper limit of normal)", "setting": "[2]; 0·1% QD and 0·3% QD groups, not deemed treatment‐related", "value": "one participant each"}, {"measurement": "Discontinued from study due to TEAE, participants", "setting": "[2]; 0·3% BID (N = 36)", "value": "1 (2·8) n (%)"}, {"measurement": "Nasopharyngitis (TEAE), participants", "setting": "[2]; 0·3% BID (N = 36)", "value": "2 (5·6) n (%)"}, {"measurement": "Severe TEAEs, participants", "setting": "[2]; 0·3% BID (N = 36)", "value": "1 (2·8) n (%)"}, {"measurement": "TEAEs, all causalities, participants", "setting": "[2]; 0·3% BID (N = 36)", "value": "9 (25·0) n (%)"}, {"measurement": "Treatment‐emergent SAEs, participants", "setting": "[2]; 0·3% BID (N = 36)", "value": "0 n (%)"}, {"measurement": "Worsening of AD (TEAE), participants", "setting": "[2]; 0·3% BID (N = 36)", "value": "0 n (%)"}, {"measurement": "Discontinued from study due to TEAE, participants", "setting": "[2]; 0·3% QD (N = 36)", "value": "1 (2·8) n (%)"}, {"measurement": "Nasopharyngitis (TEAE), participants", "setting": "[2]; 0·3% QD (N = 36)", "value": "2 (5·6) n (%)"}, {"measurement": "Severe TEAEs, participants", "setting": "[2]; 0·3% QD (N = 36)", "value": "0 n (%)"}, {"measurement": "TEAEs, all causalities, participants", "setting": "[2]; 0·3% QD (N = 36)", "value": "11 (30·6) n (%)"}, {"measurement": "Treatment‐emergent SAEs, participants", "setting": "[2]; 0·3% QD (N = 36)", "value": "0 n (%)"}, {"measurement": "Worsening of AD (TEAE), participants", "setting": "[2]; 0·3% QD (N = 36)", "value": "1 (2·8) n (%)"}, {"measurement": "Discontinued from study due to TEAE, participants", "setting": "[2]; 1.0% QD (N = 37)", "value": "2 (5·4) n (%)"}, {"measurement": "Nasopharyngitis (TEAE), participants", "setting": "[2]; 1.0% QD (N = 37)", "value": "3 (8·1) n (%)"}, {"measurement": "Severe TEAEs, participants", "setting": "[2]; 1.0% QD (N = 37)", "value": "0 n (%)"}, {"measurement": "TEAEs, all causalities, participants", "setting": "[2]; 1.0% QD (N = 37)", "value": "12 (32·4) n (%)"}, {"measurement": "Treatment‐emergent SAEs, participants", "setting": "[2]; 1.0% QD (N = 37)", "value": "0 n (%)"}, {"measurement": "Worsening of AD (TEAE), participants", "setting": "[2]; 1.0% QD (N = 37)", "value": "0 n (%)"}, {"measurement": "Discontinued from study due to TEAE, participants", "setting": "[2]; 1·0% BID (N = 37)", "value": "0 n (%)"}, {"measurement": "Nasopharyngitis (TEAE), participants", "setting": "[2]; 1·0% BID (N = 37)", "value": "2 (5·4) n (%)"}, {"measurement": "Severe TEAEs, participants", "setting": "[2]; 1·0% BID (N = 37)", "value": "0 n (%)"}, {"measurement": "TEAEs, all causalities, participants", "setting": "[2]; 1·0% BID (N = 37)", "value": "14 (37·8) n (%)"}, {"measurement": "Treatment‐emergent SAEs, participants", "setting": "[2]; 1·0% BID (N = 37)", "value": "0 n (%)"}, {"measurement": "Worsening of AD (TEAE), participants", "setting": "[2]; 1·0% BID (N = 37)", "value": "2 (5·4) n (%)"}, {"measurement": "Discontinued from study due to TEAE, participants", "setting": "[2]; 3·0% QD (N = 36)", "value": "2 (5·6) n (%)"}, {"measurement": "Nasopharyngitis (TEAE), participants", "setting": "[2]; 3·0% QD (N = 36)", "value": "4 (11·1) n (%)"}, {"measurement": "Severe TEAEs, participants", "setting": "[2]; 3·0% QD (N = 36)", "value": "0 n (%)"}, {"measurement": "TEAEs, all causalities, participants", "setting": "[2]; 3·0% QD (N = 36)", "value": "10 (27·8) n (%)"}, {"measurement": "Treatment‐emergent SAEs, participants", "setting": "[2]; 3·0% QD (N = 36)", "value": "0 n (%)"}, {"measurement": "Worsening of AD (TEAE), participants", "setting": "[2]; 3·0% QD (N = 36)", "value": "1 (2·8) n (%)"}, {"measurement": "Discontinuations due to TEAEs in SOC skin and subcutaneous tissue disorders", "setting": "[2]; all brepocitinib groups together", "value": 4, "unit": "n"}, {"measurement": "Trends in haemoglobin, platelet, lymphocyte or neutrophil counts or creatine kinase levels", "setting": "[2]; all groups", "value": "no clinically significant trends"}, {"measurement": "Serious AEs or deaths", "setting": "[2]; all groups, 6 weeks treatment", "value": "no serious AEs or deaths; also recorded: no serious TEAEs or deaths"}, {"measurement": "Percentage change from baseline in EASI score compared with respective vehicle", "setting": "[3]; 1% QD, 3% QD and 1% BID groups, week 1 and all subsequent time points", "value": "significantly greater percentage changes from baseline in EASI score"}, {"measurement": "Onset of clinically relevant reductions in pruritus", "setting": "[3]; 24 h after the first administration", "value": "as early as day 2"}, {"measurement": "Change from baseline in POEM at week 6 vs. vehicle", "setting": "[3]; all brepocitinib groups", "value": "significantly different from vehicle"}]}]}
